Data reported in article PMC6008642 (Biochemistry, 2018).

Key:
W22G of PKCδ C1B = conditions: 100% PS; cited from earlier work
[1] = target: Munc13-1 W22K mutant C1 domain; experiment: In vitro [^3H]PDBu binding assay, GST-tagged C1 domain; parameters: species or system rat
PKCδ C1B W22R = conditions: PS concentration 10%; cited from earlier work
Munc13-1 WT C1 domain = Munc13-1 WT C1 domain (Rattus norvegicus, UniProt Q62768); experiment: In vitro [^3H]PDBu binding assay, GST-tagged C1 domain; conditions: for Kd: 100 μg/mL lipid
[2] = target: full-length Munc13-1 wild-type protein (Rattus norvegicus, UniProt Q62768); type: binding; conditions: 100 μg/mL lipid (100% PS), 0.1 mM Ca2+
Procedure, shortened: (§1)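 Rat full-length Munc13-1 (WT or W588 mutant) was expressed as an N-terminal Halo fusion in transfected HEK-293 cells and harvested after one day. It was purified on Halo-link resin, released with TEV protease and stored in 30% glycerol at –80 °C. [3H]PDBu saturation binding used 100 μg/mL lipid (100% PS) and 0.1 mM Ca2+. Kd came from saturation/Scatchard analysis; triplicate points, 3–6 experiments, mean ± SEM.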

[3] = target: Munc13-1 W22A mutant C1 domain; experiment: In vitro [^3H]PDBu binding assay, GST-tagged C1 domain; parameters: species or system rat
W22G of PKCθ C1B = conditions: 100% PS; cited from earlier work
[4] = target: Munc13-1 W22K mutant C1 domain (Rattus norvegicus, UniProt Q62768, W588K); experiment: In vitro [^3H]PDBu binding assay, GST-tagged C1 domain; conditions: 100 μg/mL lipid, 0.1 mM Ca2+
[5] = target: Munc13-1 W22A mutant C1 domain (Rattus norvegicus, UniProt Q62768, W588A); experiment: as above; conditions: 100 μg/mL lipid, 0.1 mM Ca2+
[6] = target: full-length Munc13-1 protein incorporating the W22K mutation (W588 K) (Rattus norvegicus, UniProt Q62768, W588K); conditions: in vitro binding conditions as for full-length WT
Procedure, shortened: as §1

[7] = target: full-length Munc13-1 mutated at W588D (Rattus norvegicus, UniProt Q62768, W588D); type: binding; conditions: preparation from cells expressing the mutant
[8] = target: full-length GFP-Munc13-1 W588K (Rattus norvegicus, UniProt Q62768, W588K); experiment: PMA-induced membrane translocation, confocal microscopy of Neuro-2a cells; type: cell-based; conditions: 1000 nM PMA, 0-8 min, vs wild-type
[9] = target: full-length GFP-Munc13-1 W588Y (Rattus norvegicus, UniProt Q62768, W588Y); experiment: PMA-induced membrane translocation, confocal microscopy of Neuro-2a cells; type: cell-based; conditions: 1000 nM PMA, 0-8 min, vs wild-type
Procedure, shortened: (§2)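 EGFP-tagged full-length rat Munc13-1 mutants were made by site-directed mutagenesis. Neuro-2a cells (passage 2–15; RPMI-1640, 10% FBS, 2 mM L-glutamine; 37 °C) were transfected with Lipofectamine 3000. After 24 h, cells went into phenol-red-free DMEM with 1% FBS. PMA (1000 nM) was added at time 0, with confocal imaging every 20 s (ex 488 nm, em 500–530 nm). Membrane/cytoplasm intensity ratio used three ~5 μm2 regions at 0, 2, 4 and 8 min; 3 cells × 3 experiments, mean ± SEM.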

[10] = target: full-length GFP-Munc13-1 W588A (Rattus norvegicus, UniProt Q62768, W588A); experiment: as above; type: cell-based; conditions: 1000 nM PMA, 0-8 min, vs wild-type
Procedure, shortened: as §2

[11] = target: GFP tagged Munc13-1 C1 domain (Rattus norvegicus, UniProt Q62768); experiment: Translocation after PMA treatment, confocal microscopy of LNCaP cells; type: cell-based
Procedure, shortened: (§3)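 LNCaP cells (passage 2–15; RPMI-1640, 10% FBS, 2 mM L-glutamine) were grown to 75% confluency and transfected with Lipofectamine plus Plus reagent 24 h after plating. They expressed GFP-tagged rat Munc13-1 C1 domain or GFP-tagged full-length protein. After a further 24 h, cells were moved to phenol-red-free DMEM with 1% FBS. PMA (100 or 1000 nM) was added and localization was followed by live confocal imaging (GFP ex 488 nm); 3 independent experiments.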

[12] = target: GFP-tagged full-length Munc13-1 (Rattus norvegicus, UniProt Q62768); experiment: as above; type: cell-based
Procedure, shortened: as §3

[13] = target: full-length GFP-Munc13-1 W588F (Rattus norvegicus, UniProt Q62768, W588F); experiment: PMA-induced membrane translocation, confocal microscopy of Neuro-2a cells; type: cell-based; conditions: 1000 nM PMA, 0-8 min, vs wild-type
[14] = target: full-length GFP-Munc13-1 W599D (Rattus norvegicus, UniProt Q62768, W588D); experiment: PMA-induced membrane translocation, confocal microscopy of Neuro-2a cells; type: cell-based; conditions: 1000 nM PMA, 0-8 min, vs wild-type
Procedure, shortened: as §2

CCCCCCCCCCCCCC(=O)O[C@@H]1[C@@H](C)[C@@]2(O)[C@@H](C=C(CO)C[C@]3(O)C(=O)C(C)=C[C@@H]23)[C@@H]2C(C)(C)[C@]12OC(C)=O [phorbol ester]
fold reduction in phorbol ester affinity as compared to WT (W22G of PKCδ C1B): 31 fold | Kd(mutant)/Kd(WT) ([1]; Lipid 20:80 PS:PC): 13 | Kd(mutant)/Kd(WT) ([1]; Lipid 100:0 PS:PC): 1.6 | fold reduced phorbol ester affinity as compared to the WT (PKCδ C1B W22R): 9 fold | Kd (Munc13-1 WT C1 domain; Lipid 100:0 PS:PC, 0.1 mM Ca2+): 98 nM | Kd [2]: 3.7 nM | Kd(mutant)/Kd(WT) ([3]; Lipid 100:0 PS:PC): ~ 5 | fold reduction in phorbol ester affinity as compared to WT (W22G of PKCθ C1B): 8 fold

CCCC(=O)O[C@@H]1[C@@H](C)[C@@]2(O)[C@@H](C=C(CO)C[C@]3(O)C(=O)C(C)=C[C@@H]23)[C@@H]2C(C)(C)[C@]12OC(=O)CCC [[^3H]PDBu, [20-^3H]Phorbol 12,13-dibutyrate]
Kd ([4]; Lipid 20:80 PS:PC): 420 ± 120 nM | Kd ([4]; Lipid 100:0 PS:PC): 160 ± 20 nM | Kd(mutant)/Kd(WT) ([1]; Lipid 20:80 PS:PC): 13 | Kd(mutant)/Kd(WT) ([1]; Lipid 100:0 PS:PC): 1.6 | amount of [^3H]PDBu bound at 100% PS relative to that at 20% PS (Munc13-1 WT C1 domain; 5 nM [^3H]PDBu, 100 μg/mL phospholipid, 0.1 mM Ca2+): less than 15% | fold weaker binding affinity than that of the C1b domain of PKCδ (Munc13-1 WT C1 domain; 100% PS): 100 fold | Kd (Munc13-1 WT C1 domain; Lipid 20:80 PS:PC, 0.1 mM Ca2+): 32.5 ± 2.6 nM | Kd (Munc13-1 WT C1 domain; Lipid 100:0 PS:PC, 0.1 mM Ca2+): 98 ± 36 nM | Kd [2]: 3.7 ± 0.32 nM | Kd(mutant)/Kd(WT) ([3]; Lipid 20:80 PS:PC): >31 | Kd(mutant)/Kd(WT) ([3]; Lipid 100:0 PS:PC): 4.7 | Kd ([5]; Lipid 20:80 PS:PC): > 1000 nM | Kd ([5]; Lipid 100:0 PS:PC): 460 ± 260 nM | Kd [6]: 3.3 ± 1.2 nM | [^3H]PDBu binding [7]: did not see any binding

CCCCCCCCCCCCCC(=O)O[C@@H]1[C@@H](C)[C@@]2(O)[C@@H](C=C(CO)C[C@]3(O)C(=O)C(C)=C[C@@H]23)[C@@H]2C(C)(C)[C@]12OC(C)=O [PMA, phorbol 12-myristate 13-acetate]
translocation in response to PMA [8]: did not significantly influence the translocation | translocation in response to PMA [9]: delayed | translocation in response to PMA [10]: significantly decreased translocation | translocation of GFP-C1 domain ([11]; 100 nM PMA): Translocation was not observed | translocation of GFP-C1 domain ([11]; 1000 nM PMA): translocated within 10 min from the nucleus to internal membranes but not to the plasma membrane | translocation of full-length Munc13-1 [12]: translocated to the plasma membrane | translocation in response to PMA [13]: did not significantly influence the translocation | translocation in response to PMA [14]: totally abolished
